Published values collected from several papers.
Each line is one published result; the experiments were not run side by side.
Target: Myosin light chain kinase (MYLK3, Homo sapiens, UniProt Q32MK0)
Sequence (Q32MK0 1-819, as in one of the studies): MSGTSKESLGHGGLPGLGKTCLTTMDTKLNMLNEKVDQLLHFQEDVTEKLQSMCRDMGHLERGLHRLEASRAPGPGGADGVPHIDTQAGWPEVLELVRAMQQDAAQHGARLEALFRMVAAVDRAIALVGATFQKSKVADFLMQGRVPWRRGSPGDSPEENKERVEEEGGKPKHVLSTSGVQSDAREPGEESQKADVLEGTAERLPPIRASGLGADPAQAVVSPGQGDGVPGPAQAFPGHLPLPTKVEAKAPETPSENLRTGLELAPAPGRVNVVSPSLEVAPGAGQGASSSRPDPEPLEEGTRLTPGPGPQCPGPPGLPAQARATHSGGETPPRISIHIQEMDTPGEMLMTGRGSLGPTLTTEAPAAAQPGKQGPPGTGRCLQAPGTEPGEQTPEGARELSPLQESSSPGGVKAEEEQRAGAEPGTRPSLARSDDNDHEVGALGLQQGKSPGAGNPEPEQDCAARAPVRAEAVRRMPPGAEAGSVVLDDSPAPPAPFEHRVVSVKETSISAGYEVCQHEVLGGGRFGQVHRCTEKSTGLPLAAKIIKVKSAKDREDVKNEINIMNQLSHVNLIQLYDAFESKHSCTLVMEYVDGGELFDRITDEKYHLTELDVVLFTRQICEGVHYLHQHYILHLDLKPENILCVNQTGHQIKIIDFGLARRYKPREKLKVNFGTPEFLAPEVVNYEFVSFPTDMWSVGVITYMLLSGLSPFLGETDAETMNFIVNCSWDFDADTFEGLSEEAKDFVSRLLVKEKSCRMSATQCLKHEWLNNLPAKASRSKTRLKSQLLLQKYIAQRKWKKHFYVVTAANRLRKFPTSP

Cn1cc(-c2cc(F)cc(N3CCn4c(cc5c4CCCC5)C3=O)c2CO)cc(Nc2ccc(N3CCN(C4COC4)CC3)cn2)c1=O  inhibition (enzyme activity; inhibitor; 0.1 µM): -5%
COc1cc(Nc2ncc(F)c(Nc3ccc4c(n3)NC(=O)C(C)(C)O4)n2)cc(OC)c1OC  inhibition (binding; competition with immobilised ligand; 10 µM): 30%
Nc1ncc(-c2nc(N3CCOCC3)nc(N3CCOCC3)n2)c(C(F)F)n1  remaining binding (binding; competition with immobilised ligand; 10 µM): 84%
N#CC1(c2ccccn2)CCN(Cc2cc(C(=O)O)c(=O)n3ccccc23)CC1  remaining binding (cell-free assay; competition with immobilised ligand; 1 µM): 87%
Cc1nn(C)cc1-c1nc2c(N3CCN(Cc4ccc(Cl)cc4)CC3)c(Cl)cnc2[nH]1  remaining binding (binding; competition with immobilised ligand; 1 µM): 100%
Cn1cc(-c2cccc(N3CCc4c(sc5c4CC(C)(C)C5)C3=O)c2CO)cc(Nc2ccncn2)c1=O  inhibition (enzyme activity; inhibitor; 1 µM): -8%
Cn1cncc1[C@](O)(COc1ccc(C#N)cc1-c1ccc(OC(F)(F)F)cc1)c1ccc(C#N)cc1  remaining binding (cell-free assay; competition with immobilised ligand; 1 µM): 100%
COc1ncccc1-c1cnn2ccc(N3CCN(C(=O)OC(C)C)CC3)nc12  remaining binding (binding; competition with immobilised ligand; 1 µM): 100%
